Experiments:
Type in all cases: functional
M14 = experiment: Growth inhibition of human M14 cells at 10 uM after 48 hrs; conditions: M14, 48 h, read-out: GI
Procedure, shortened: (§1)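 Single-dose primary screen in the NCI 60 human tumour cell line panel, run at the NCI facility. The panel covers nine subpanels: leukaemia, non-small cell lung, colon, CNS, melanoma, ovarian, renal, prostate and breast. Read-out was percent growth of treated cells, shown as a mean graph and reported as percent growth inhibition.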

BT-549 = experiment: Growth inhibition of human BT549 cells at 10 uM after 48 hrs; conditions: BT-549, 48 h, read-out: GI; procedure, shortened: as §1
[1] = Cytotoxicity against human leukemia cells at 10 uM after 48 hrs; conditions: Leukemia cell
A549 = experiment: Growth inhibition of human A549 cells at 10 uM after 48 hrs; conditions: A549, 48 h, read-out: GI; procedure, shortened: as §1
[2] = Cytotoxicity against human colon cancer cells at 10 uM after 48 hrs; conditions: Cancer cell lines; for CC50: read-out: LC50 (the source's name); procedure, shortened: as §1
[3] = Growth inhibition of human HOP92 cells at 10 uM after 48 hrs; conditions: HOP-92, 48 h, read-out: GI; procedure, shortened: as §1
SK-MEL-5 = experiment: Growth inhibition of human SK-MEL-5 cells at 10 uM after 48 hrs; conditions: SK-MEL-5, 48 h, read-out: GI
Procedure, shortened: (§2)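 NCI 60-cell-line disease-oriented human tumor panel, single-dose primary screen at 10 µM. Data given as mean-graph percent growth of treated cells, reported as percent growth inhibition (GI %).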

[4] = Cytotoxicity against human melanoma cells at 10 uM after 48 hrs; conditions: Melanoma cell; for CC50: read-out: LC50 (the source's name); procedure, shortened: as §1
Malme-3M = experiment: Growth inhibition of human MALME-3M cells at 10 uM after 48 hrs; conditions: read-out: GI; procedure, shortened: as §1
HCT-15 = experiment: Growth inhibition of human HCT15 cells at 10 uM after 48 hrs; conditions: HCT-15, 48 h, read-out: GI; procedure, shortened: as §1
[5] = Cytotoxicity against human non-small cell lung cancer cells at 10 uM after 48 hrs; conditions: Cancer cell lines; for CC50: read-out: LC50 (the source's name); procedure, shortened: as §1
SF-295 = experiment: Growth inhibition of human SF295 cells at 10 uM after 48 hrs; conditions: SF-295, 48 h, read-out: GI; procedure, shortened: as §2
ACHN = experiment: Growth inhibition of human ACHN cells at 10 uM after 48 hrs; conditions: read-out: GI; procedure, shortened: as §1
MDA-MB-468 = experiment: Growth inhibition of human MDA-MB-468 cells at 10 uM after 48 hrs; conditions: MDA-MB-468, 48 h, read-out: GI; procedure, shortened: as §1
[6] = Cytotoxicity against human renal cancer cells at 10 uM after 48 hrs; conditions: Cancer cell lines
MDA-MB-435 = experiment: Growth inhibition of human MDA-MB-435 cells at 10 uM after 48 hrs; conditions: MDA-MB-435, 48 h, read-out: GI; procedure, shortened: as §1
A498 = experiment: Growth inhibition of human A498 cells at 10 uM after 48 hrs; conditions: A498, 48 h, read-out: GI; procedure, shortened: as §1
NCI-H522 = experiment: Growth inhibition of human NCI-H522 cells at 10 uM after 48 hrs; conditions: NCI-H522, 48 h, read-out: GI; procedure, shortened: as §1
[7] = Cytotoxicity against human breast cancer cells at 10 uM after 48 hrs; conditions: Cancer cell lines; procedure, shortened: as §1
[8] = Growth inhibition of human UACC257 cells at 10 uM after 48 hrs; conditions: UACC-257, 48 h, read-out: GI; procedure, shortened: as §2
HOP-62 = experiment: Growth inhibition of human HOP62 cells at 10 uM after 48 hrs; conditions: HOP-62, 48 h, read-out: GI; procedure, shortened: as §1
COLO 205 = experiment: Growth inhibition of human COLO205 cells at 10 uM after 48 hrs; conditions: COLO 205, 48 h, read-out: GI; procedure, shortened: as §1
NCI-H460 = experiment: Growth inhibition of human NCI-H460 cells at 10 uM after 48 hrs; conditions: NCI-H460, 48 h, read-out: GI; procedure, shortened: as §1
U-251 = experiment: Growth inhibition of human U251 cells at 10 uM after 48 hrs; conditions: U-251, 48 h, read-out: GI; procedure, shortened: as §2
[9] = Cytotoxicity against human CNS cancer cells at 10 uM after 48 hrs; conditions: Cancer cell lines; for CC50: read-out: LC50 (the source's name)
UACC-62 = experiment: Growth inhibition of human UACC62 cells at 10 uM after 48 hrs; conditions: UACC-62, 48 h, read-out: GI; procedure, shortened: as §2
LOX IMVI = experiment: Growth inhibition of human LOXIMVI cells at 10 uM after 48 hrs; conditions: read-out: GI; procedure, shortened: as §1
HCT-116 = experiment: Growth inhibition of human HCT116 cells at 10 uM after 48 hrs; conditions: HCT-116, 48 h, read-out: GI; procedure, shortened: as §1
RPMI-8226 = experiment: Growth inhibition of human RPMI8226 cells at 10 uM after 48 hrs; conditions: RPMI-8226, 48 h, read-out: GI; procedure, shortened: as §1

For `Clc1ccc(/C=C2\CCCC3=C(c4ccc(Cl)cc4)Nc4ccccc4N=C32)cc1`, the inhibition of growth at 10 µM (M14) was 70.9%, the inhibition of growth at 10 µM (BT-549) was < 30% and the GI50 [1] was 4.1 µM. The LC50 [1] was > 100 µM, the TGI [1] was 49.4 µM and the inhibition of growth at 10 µM (A549) was < 30%. It also gave a GI50 [2] of 2.4 µM, a TGI [2] of 6.4 µM and a CC50 [2] of 38.8 µM. For the same compound, the inhibition of growth at 10 µM [3] was 39.4%, the inhibition of growth at 10 µM (SK-MEL-5) was < 30% and the GI50 [4] was 9.5 µM. The TGI [4] was 24.3 µM, the CC50 [4] was 64.2 µM and the inhibition of growth at 10 µM (Malme-3M) was < 30%. It also gave an inhibition of growth at 10 µM (HCT-15) of 36.4%, a GI50 [5] of 9 µM and a TGI [5] of 35.2 µM. For the same compound, the CC50 [5] was 81.3 µM, the inhibition of growth at 10 µM (SF-295) was < 30% and the inhibition of growth at 10 µM (ACHN) was < 30%. For the same compound, the inhibition of growth at 10 µM (MDA-MB-468) was 40%, the CC50 [6] was 64 µM and the GI50 [6] was 3.3 µM. The TGI [6] was 29.1 µM, the inhibition of growth at 10 µM (MDA-MB-435) was 88.2% and the inhibition of growth at 10 µM (A498) was 32.8%. For the same compound, the inhibition of growth at 10 µM (NCI-H522) was 80.1%, the GI50 [7] was 4.6 µM and the LC50 (concentration killing 50% of cells) [7] was 88.1 µM. The TGI [7] was 58.2 µM, the inhibition of growth at 10 µM [8] was < 30% and the inhibition of growth at 10 µM (HOP-62) was < 30%. For the same compound, the inhibition of growth at 10 µM (COLO 205) was 31.9%, the inhibition of growth at 10 µM (NCI-H460) was < 30% and the inhibition of growth at 10 µM (U-251) was 79.2%. For the same compound, the GI50 [9] was 4.9 µM, the TGI [9] was 52.4 µM and the CC50 [9] was 84.3 µM. For the same compound, the inhibition of growth at 10 µM (UACC-62) was < 30%.
With `Cc1nc2c(c(-c3ccc(Cl)cc3)n1)CCC/C2=C\c1ccc(Cl)cc1` the inhibition of growth at 10 µM (M14) was 34.7%, the inhibition of growth at 10 µM (LOX IMVI) was 63.2% and the inhibition of growth at 10 µM (BT-549) was 34%. For the same compound, the inhibition of growth at 10 µM (A549) was < 30%, the inhibition of growth at 10 µM [3] was < 30% and the inhibition of growth at 10 µM (SK-MEL-5) was < 30%. The inhibition of growth at 10 µM (Malme-3M) was < 30%, the inhibition of growth at 10 µM (HCT-15) was < 30% and the inhibition of growth at 10 µM (SF-295) was < 30%. The inhibition of growth at 10 µM (ACHN) was < 30%, the inhibition of growth at 10 µM (MDA-MB-468) was < 30% and the inhibition of growth at 10 µM (MDA-MB-435) was 77.7%. For the same compound, the inhibition of growth at 10 µM (A498) was < 30%, the inhibition of growth at 10 µM (NCI-H522) was < 30% and the inhibition of growth at 10 µM [8] was < 30%. The inhibition of growth at 10 µM (HOP-62) was < 30%, the inhibition of growth at 10 µM (COLO 205) was < 30% and the inhibition of growth at 10 µM (NCI-H460) was < 30%. The inhibition of growth at 10 µM (U-251) was 44% and the inhibition of growth at 10 µM (UACC-62) was < 30%.
For `COc1ccc(/C=C2\CCCc3c2nc(N)nc3-c2ccc(OC)cc2)cc1`, the inhibition of growth at 10 µM (M14) was < 30%, the inhibition of growth at 10 µM (LOX IMVI) was < 30% and the inhibition of growth at 10 µM (BT-549) was < 30%. The inhibition of growth at 10 µM (A549) was < 30%, the inhibition of growth at 10 µM [3] was 31.4% and the inhibition of growth at 10 µM (SK-MEL-5) was 43.8%. For the same compound, the inhibition of growth at 10 µM (HCT-116) was < 30%, the inhibition of growth at 10 µM (Malme-3M) was < 30% and the inhibition of growth at 10 µM (HCT-15) was < 30%. The inhibition of growth at 10 µM (SF-295) was < 30%, the inhibition of growth at 10 µM (ACHN) was < 30% and the inhibition of growth at 10 µM (RPMI-8226) was 42.3%. For the same compound, the inhibition of growth at 10 µM (MDA-MB-435) was < 30%, the inhibition of growth at 10 µM (A498) was < 30% and the inhibition of growth at 10 µM (NCI-H522) was < 30%. For the same compound, the inhibition of growth at 10 µM [8] was < 30%, the inhibition of growth at 10 µM (HOP-62) was < 30% and the inhibition of growth at 10 µM (COLO 205) was < 30%. For the same compound, the inhibition of growth at 10 µM (NCI-H460) was < 30%, the inhibition of growth at 10 µM (U-251) was < 30% and the inhibition of growth at 10 µM (UACC-62) was 32.1%.
`COc1ccc(/C=C2\CCCc3c2nc(N)nc3-c2ccc(OC)c(OC)c2)cc1OC` showed an inhibition of growth at 10 µM (M14) of 42.7%, an inhibition of growth at 10 µM (LOX IMVI) of 87.1% and an inhibition of growth at 10 µM (BT-549) of 63.9%. The GI50 [1] was 2.1 µM, the LC50 [1] was > 100 µM and the TGI [1] was 65.1 µM. The inhibition of growth at 10 µM (A549) was 41.2%, the GI50 [2] was 17.4 µM and the TGI [2] was 75.8 µM. The CC50 [2] was 89.8 µM, the inhibition of growth at 10 µM [3] was < 30% and the inhibition of growth at 10 µM (SK-MEL-5) was 60.3%. It also gave an inhibition of growth at 10 µM (HCT-116) of 92.1%, a GI50 [4] of 5.5 µM and a TGI [4] of 73.4 µM. The CC50 [4] was 95.6 µM, the inhibition of growth at 10 µM (Malme-3M) was 47.5% and the inhibition of growth at 10 µM (HCT-15) was 64.1%. For the same compound, the GI50 [5] was 22.1 µM, the TGI [5] was 71.1 µM and the CC50 [5] was 94.3 µM. The inhibition of growth at 10 µM (SF-295) was < 30%, the inhibition of growth at 10 µM (ACHN) was 72.7% and the inhibition of growth at 10 µM (RPMI-8226) was 84.8%. It also gave a CC50 [6] of 93.6 µM, a GI50 [6] of 7.8 µM and a TGI [6] of 66.7 µM. For the same compound, the inhibition of growth at 10 µM (MDA-MB-435) was 69.2%, the inhibition of growth at 10 µM (A498) was < 30% and the inhibition of growth at 10 µM (NCI-H522) was 83.3%. The GI50 [7] was 3.9 µM, the LC50 (concentration killing 50% of cells) [7] was > 100 µM and the TGI [7] was 87.3 µM. It also gave an inhibition of growth at 10 µM [8] of 53.8%, an inhibition of growth at 10 µM (HOP-62) of 43% and an inhibition of growth at 10 µM (COLO 205) of 54%. The inhibition of growth at 10 µM (NCI-H460) was 35.4%, the inhibition of growth at 10 µM (U-251) was 62.2% and the GI50 [9] was 26.7 µM. For the same compound, the TGI [9] was 85.7 µM, the CC50 [9] was > 100 µM and the inhibition of growth at 10 µM (UACC-62) was 47.2%.
